Laboratory results taken from ChEMBL document CHEMBL4689842, “EUbOPEN Chemogenomics Library wave 1” (2021).
“And” between values parts separate entries of the source, which are not always exact repeats. Equal entries are not always repeated.

System: U2OS
Assay: Multiplex assay against U2OS
Type: toxicity, cell-based
Conditions: human
In short: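 Per cents of healthy-nucleus cells form the tubulin, mitochondrial-mass and membrane-permeability phenotype values. Live cells were stained at seeding with Hoechst33342, BioTracker Green Microtubule Cytoskeleton Dye, MitoTracker Red and Annexin V Alexa Fluor 680. After compound addition they were imaged on a CQ1 microscope at 37°C and 5% CO2, and CellPathfinder machine-learning gating split them into Hoechst high-intensity objects or normal cells, normal cells into healthy, pyknosed or fragmented nuclei, and pyknosed cells into mitotic or apoptotic.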

[1] = 12 h, 1 µM, compound concentration 1 uM, replicate 1
[2] = 12 h, 1 µM, compound concentration 1 uM, replicate 2
[3] = 12 h, 10 µM, compound concentration 10 uM, replicate 1
[4] = 12 h, 10 µM, compound concentration 10 uM, replicate 2
[5] = 24 h, 1 µM, compound concentration 1 uM, replicate 1
[6] = 24 h, 1 µM, compound concentration 1 uM, replicate 2
[7] = 24 h, 10 µM, compound concentration 10 uM, replicate 1
[8] = 24 h, 10 µM, compound concentration 10 uM, replicate 2
[9] = 48 h, 10 µM, compound concentration 10 uM, replicate 1
[10] = 48 h, 10 µM, compound concentration 10 uM, replicate 2

CN[C@@H]1C[C@H]2O[C@@](C)([C@@H]1OC)n1c3ccccc3c3c4c(c5c6ccccc6n2c5c31)C(=O)NC4 [STAUROSPORINE]
Population Apoptotic (%) [1]: 53%
Population Fragmented Nuclei (%) [1]: 47%
Population Healthy Nuclei (%) [1]: 12%
Population Hoechst High Intensity Objects (%) [1]: 4%
Population Membrane Permeable-Phenotype (%) [1]: 89%
Population Mitochondria Different-Phenotype (%) [1]: 57%
Population Mitotic Cells (%) [1]: 46%
Population Normal (%) [1]: 95%
Population Pyknosed Nuclei (%) [1]: 40%
Population Tubulin-Different-Phenotype (%) [1]: 89%
Population Apoptotic (%) [2]: 62%
Population Fragmented Nuclei (%) [2]: 65%
Population Healthy Nuclei (%) [2]: 3%
Population Hoechst High Intensity Objects (%) [2]: 7%
Population Membrane Permeable-Phenotype (%) [2]: 100%
Population Mitochondria Different-Phenotype (%) [2]: 83%
Population Mitotic Cells (%) [2]: 37%
Population Normal (%) [2]: 92%
Population Pyknosed Nuclei (%) [2]: 30%
Population Tubulin-Different-Phenotype (%) [2]: 91%
Population Apoptotic (%) [3]: 51% and 87% and 83%
Population Fragmented Nuclei (%) [3]: 45% and 41% and 40%
Population Healthy Nuclei (%) [3]: 5% and 0% and 1%
Population Hoechst High Intensity Objects (%) [3]: 6% and 7% and 3%
Population Membrane Permeable-Phenotype (%) [3]: 94% and 100% and 71%
Population Mitochondria Different-Phenotype (%) [3]: 50% and 100% and 85%
Population Normal (%) [3]: 93% and 92% and 96%
Population Pyknosed Nuclei (%) [3]: 48% and 57% and 58%
Population Tubulin-Different-Phenotype (%) [3]: 94% and 100%
Population Apoptotic (%) [4]: 86% and 56% and 73%
Population Fragmented Nuclei (%) [4]: 26% and 64% and 42%
Population Healthy Nuclei (%) [4]: 15% and 6% and 12%
Population Hoechst High Intensity Objects (%) [4]: 15% and 8%
Population Membrane Permeable-Phenotype (%) [4]: 95% and 84%
Population Mitochondria Different-Phenotype (%) [4]: 75% and 71% and 84%
Population Normal (%) [4]: 84% and 91%
Population Pyknosed Nuclei (%) [4]: 29% and 45%
Population Tubulin-Different-Phenotype (%) [4]: 91% and 92%
Population Apoptotic (%) [5]: 93%
Population Fragmented Nuclei (%) [5]: 34%
Population Healthy Nuclei (%) [5]: 22%
Population Hoechst High Intensity Objects (%) [5]: 14%
Population Membrane Permeable-Phenotype (%) [5]: 96%
Population Mitochondria Different-Phenotype (%) [5]: 56%
Population Mitotic Cells (%) [5]: 6%
Population Normal (%) [5]: 85%
Population Pyknosed Nuclei (%) [5]: 42%
Population Tubulin-Different-Phenotype (%) [5]: 92%
Population Apoptotic (%) [6]: 94%
Population Fragmented Nuclei (%) [6]: 58%
Population Healthy Nuclei (%) [6]: 10%
Population Hoechst High Intensity Objects (%) [6]: 13%
Population Membrane Permeable-Phenotype (%) [6]: 95%
Population Mitochondria Different-Phenotype (%) [6]: 66%
Population Mitotic Cells (%) [6]: 5%
Population Normal (%) [6]: 86%
Population Pyknosed Nuclei (%) [6]: 31%
Population Tubulin-Different-Phenotype (%) [6]: 91%
Population Apoptotic (%) [7]: 93% and 90% and 94%
Population Fragmented Nuclei (%) [7]: 48% and 46% and 38%
Population Healthy Nuclei (%) [7]: 0% and 15%
Population Hoechst High Intensity Objects (%) [7]: 5% and 11%
Population Mitochondria Different-Phenotype (%) [7]: 50% and 45%
Population Mitotic Cells (%) [7]: 6% and 9% and 5%
Population Normal (%) [7]: 94% and 88%
Population Pyknosed Nuclei (%) [7]: 50% and 52% and 45%
Population Tubulin-Different-Phenotype (%) [7]: 50% and 100% and 94%
Population Apoptotic (%) [8]: 88% and 96% and 77%
Population Hoechst High Intensity Objects (%) [8]: 27% and 26%
Population Membrane Permeable-Phenotype (%) [8]: 95% and 92%
Population Mitochondria Different-Phenotype (%) [8]: 95% and 69% and 92%
Population Normal (%) [8]: 72% and 73%
Population Pyknosed Nuclei (%) [8]: 36% and 23% and 38%
Population Tubulin-Different-Phenotype (%) [8]: 95% and 92%
Population Apoptotic (%) [9]: 95%
Population Fragmented Nuclei (%) [9]: 51% and 55%
Population Healthy Nuclei (%) [9]: 0%
Population Hoechst High Intensity Objects (%) [9]: 7% and 11%
Population Mitochondria Different-Phenotype (%) [9]: 66% and 100%
Population Mitotic Cells (%) [9]: 4%
Population Normal (%) [9]: 92% and 88%
Population Pyknosed Nuclei (%) [9]: 47% and 43%
Population Tubulin-Different-Phenotype (%) [9]: 100%
Population Apoptotic (%) [10]: 89% and 100%
Population Fragmented Nuclei (%) [10]: 22% and 13%
Population Healthy Nuclei (%) [10]: 49% and 56%
Population Hoechst High Intensity Objects (%) [10]: 18% and 25%
Population Mitochondria Different-Phenotype (%) [10]: 96% and 92%
Population Mitotic Cells (%) [10]: 10% and 0%
Population Normal (%) [10]: 81% and 74%
Population Pyknosed Nuclei (%) [10]: 28% and 30%
Population Tubulin-Different-Phenotype (%) [10]: 96% and 92%

CN1CCN(C(=O)C(C)(C)c2ccc(C(=O)Nc3cn4cc(-c5cc(C(C)(C)C)cc(C(C)(C)C)c5)ccc4n3)cc2)CC1 [T3-CLK-N]
Population Apoptotic (%) [1]: 25%
Population Fragmented Nuclei (%) [1]: 8%
Population Healthy Nuclei (%) [1]: 81%
Population Hoechst High Intensity Objects (%) [1]: 8%
Population Membrane Permeable-Phenotype (%) [1]: 18%
Population Mitochondria Different-Phenotype (%) [1]: 20%
Population Mitotic Cells (%) [1]: 75%
Population Normal (%) [1]: 91%
Population Pyknosed Nuclei (%) [1]: 9%
Population Tubulin-Different-Phenotype (%) [1]: 18%
Total Cell Count [1]: 162
Population Apoptotic (%) [2]: 28%
Population Fragmented Nuclei (%) [2]: 6%
Population Healthy Nuclei (%) [2]: 86%
Population Hoechst High Intensity Objects (%) [2]: 11%
Population Membrane Permeable-Phenotype (%) [2]: 14%
Population Mitochondria Different-Phenotype (%) [2]: 29%
Population Mitotic Cells (%) [2]: 71%
Population Normal (%) [2]: 88%
Population Pyknosed Nuclei (%) [2]: 6%
Population Tubulin-Different-Phenotype (%) [2]: 14%
Total Cell Count [2]: 72
Population Apoptotic (%) [3]: 27%
Population Fragmented Nuclei (%) [3]: 5%
Population Healthy Nuclei (%) [3]: 87%
Population Hoechst High Intensity Objects (%) [3]: 3%
Population Membrane Permeable-Phenotype (%) [3]: 58%
Population Mitochondria Different-Phenotype (%) [3]: 20%
Population Mitotic Cells (%) [3]: 72%
Population Normal (%) [3]: 96%
Population Pyknosed Nuclei (%) [3]: 6%
Population Tubulin-Different-Phenotype (%) [3]: 34%
Total Cell Count [3]: 177
Population Apoptotic (%) [4]: 50%
Population Fragmented Nuclei (%) [4]: 16%
Population Healthy Nuclei (%) [4]: 80%
Population Hoechst High Intensity Objects (%) [4]: 15%
Population Membrane Permeable-Phenotype (%) [4]: 56%
Population Mitochondria Different-Phenotype (%) [4]: 38%
Population Mitotic Cells (%) [4]: 50%
Population Normal (%) [4]: 84%
Population Pyknosed Nuclei (%) [4]: 3%
Population Tubulin-Different-Phenotype (%) [4]: 31%
Total Cell Count [4]: 120
Population Apoptotic (%) [5]: 23%
Population Fragmented Nuclei (%) [5]: 9%
Population Healthy Nuclei (%) [5]: 80%
Population Hoechst High Intensity Objects (%) [5]: 9%
Population Membrane Permeable-Phenotype (%) [5]: 8%
Population Mitochondria Different-Phenotype (%) [5]: 14%
Population Mitotic Cells (%) [5]: 76%
Population Normal (%) [5]: 90%
Population Pyknosed Nuclei (%) [5]: 10%
Population Tubulin-Different-Phenotype (%) [5]: 15%
Total Cell Count [5]: 175
Population Apoptotic (%) [6]: 33%
Population Fragmented Nuclei (%) [6]: 6%
Population Healthy Nuclei (%) [6]: 89%
Population Hoechst High Intensity Objects (%) [6]: 8%
Population Membrane Permeable-Phenotype (%) [6]: 13%
Population Mitochondria Different-Phenotype (%) [6]: 24%
Population Mitotic Cells (%) [6]: 66%
Population Normal (%) [6]: 91%
Population Pyknosed Nuclei (%) [6]: 4%
Population Tubulin-Different-Phenotype (%) [6]: 16%
Total Cell Count [6]: 97
Population Apoptotic (%) [7]: 54%
Population Fragmented Nuclei (%) [7]: 9%
Population Healthy Nuclei (%) [7]: 83%
Population Hoechst High Intensity Objects (%) [7]: 2%
Population Membrane Permeable-Phenotype (%) [7]: 53%
Population Mitochondria Different-Phenotype (%) [7]: 27%
Population Mitotic Cells (%) [7]: 45%
Population Normal (%) [7]: 97%
Population Pyknosed Nuclei (%) [7]: 6%
Population Tubulin-Different-Phenotype (%) [7]: 39%
Total Cell Count [7]: 230
Population Apoptotic (%) [8]: 50%
Population Fragmented Nuclei (%) [8]: 17%
Population Healthy Nuclei (%) [8]: 71%
Population Hoechst High Intensity Objects (%) [8]: 14%
Population Membrane Permeable-Phenotype (%) [8]: 48%
Population Mitochondria Different-Phenotype (%) [8]: 56%
Population Mitotic Cells (%) [8]: 50%
Population Normal (%) [8]: 85%
Population Pyknosed Nuclei (%) [8]: 10%
Population Tubulin-Different-Phenotype (%) [8]: 43%
Total Cell Count [8]: 144
